Experimental data as given in ChEMBL document CHEMBL1156631 (J Med Chem, 2008).

Columns and labels:
[1] = biological target: T1, Cannabinoid receptor 1 (Homo sapiens, UniProt P21554); test: Agonist activity at human CB1 receptor expressed in Sf9 cells by GTP-europium binding assay
Outline: (§1)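 Membranes were from Sf9 insect cells cotransfected with CB1 or CB2 plus Gαi3 (Bmax 1.7 pmol/mL). Compound (0.01 nM–10 µM, 1% DMSO final) was added to buffer with Hepes, BSA, 10 mM MgCl2, 150 mM NaCl, 5 µM GDP, 10 nM GTP-europium, saponin and membranes (CB1 4.5 µg/well, CB2 14 µg/well). 100% efficacy was set by 3 µM reference agonist.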

[2] = biological target: T2, Cannabinoid receptor 2 (Homo sapiens, UniProt P34972); test: Agonist activity at human recombinant CB2 receptor expressed in Sf9 cells by GTP-europium binding assay; outline: as §1
T2 sequence (P34972 whole entry): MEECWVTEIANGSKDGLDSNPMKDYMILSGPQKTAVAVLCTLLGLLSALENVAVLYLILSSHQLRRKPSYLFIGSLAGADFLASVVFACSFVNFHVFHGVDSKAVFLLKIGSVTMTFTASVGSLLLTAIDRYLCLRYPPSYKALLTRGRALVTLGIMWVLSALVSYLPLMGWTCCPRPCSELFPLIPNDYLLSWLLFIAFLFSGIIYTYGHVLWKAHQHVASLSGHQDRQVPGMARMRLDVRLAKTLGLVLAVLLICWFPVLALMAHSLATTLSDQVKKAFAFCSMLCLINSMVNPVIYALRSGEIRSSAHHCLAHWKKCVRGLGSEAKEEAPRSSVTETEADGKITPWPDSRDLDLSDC

[3] = biological target: T1, Cannabinoid receptor 1; test: Agonist activity at human recombinant CB1 receptor expressed in Sf9 cells by GTP-europium binding assay relative to CP-55940
Outline: as §1, with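 “µg/well). Incubation was 45 min at room temperature, then filtration and washing, with fluorescence read at 615 nm.” for “µg/well).”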

[4] = biological target: T2, Cannabinoid receptor 2; test: Agonist activity at human recombinant CB2 receptor expressed in Sf9 cells by GTP-europium binding assay relative to CP-55940
Outline: as §1, with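 “µg/well). Incubation was 45 min at room temperature, then filtration and washing, with fluorescence read at 615 nm.” for “µg/well).”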

[5] = biological target: T1, Cannabinoid receptor 1; test: Agonist activity at human recombinant CB1 receptor expressed in CHO-K1 cells assessed as inhibition of forskolin-stimulated intracellular cAMP level; assay type: functional, cell-based
Outline: (§2)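 CHO-K1 cells stably expressing human or rat CB1 or CB2 were used. Compounds were diluted from DMSO into HBSS/HEPES/BSA buffer containing 60 µM forskolin, then combined with 5000 cells/well plus Alexa647 anti-cAMP antibody, 1 h at room temperature. A biotinylated-cAMP detection mix was added for another 1 h.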

[6] = biological target: T2, Cannabinoid receptor 2; test: Agonist activity at human recombinant CB2 receptor expressed in CHO-K1 cells assessed as inhibition of forskolin-stimulated intracellular cAMP level; assay type: functional, cell-based; outline: as §2
[7] = biological target: T1, Cannabinoid receptor 1; test: Agonist activity at human recombinant CB1 receptor expressed in CHO-K1 cells assessed as inhibition of forskolin-stimulated intracellular cAMP level relative to CP-55940; assay type: functional, cell-based
Outline: as §2, with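 “h. Emission at 665 nm gave concentration-response curves and EC50; Emax is expressed as a percentage of the reference agonist maximum.” for “h.”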

[8] = biological target: T2, Cannabinoid receptor 2; test: Agonist activity at human recombinant CB2 receptor expressed in CHO-K1 cells assessed as inhibition of forskolin-stimulated intracellular cAMP level relative to CP-55940; assay type: functional, cell-based
Outline: as §2, with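 “h. Emission at 665 nm gave concentration-response curves and EC50; Emax is expressed as a percentage of the reference agonist maximum.” for “h.”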

[9] = biological target: Cannabinoid receptor 1 (Rattus norvegicus, UniProt P20272); test: Agonist activity at rat recombinant CB1 receptor expressed in CHO-K1 cells assessed as inhibition of forskolin-stimulated intracellular cAMP level; assay type: functional, cell-based; outline: as §2
Cannabinoid receptor 1 (Rattus norvegicus, UniProt P20272), sequence (P20272 whole entry): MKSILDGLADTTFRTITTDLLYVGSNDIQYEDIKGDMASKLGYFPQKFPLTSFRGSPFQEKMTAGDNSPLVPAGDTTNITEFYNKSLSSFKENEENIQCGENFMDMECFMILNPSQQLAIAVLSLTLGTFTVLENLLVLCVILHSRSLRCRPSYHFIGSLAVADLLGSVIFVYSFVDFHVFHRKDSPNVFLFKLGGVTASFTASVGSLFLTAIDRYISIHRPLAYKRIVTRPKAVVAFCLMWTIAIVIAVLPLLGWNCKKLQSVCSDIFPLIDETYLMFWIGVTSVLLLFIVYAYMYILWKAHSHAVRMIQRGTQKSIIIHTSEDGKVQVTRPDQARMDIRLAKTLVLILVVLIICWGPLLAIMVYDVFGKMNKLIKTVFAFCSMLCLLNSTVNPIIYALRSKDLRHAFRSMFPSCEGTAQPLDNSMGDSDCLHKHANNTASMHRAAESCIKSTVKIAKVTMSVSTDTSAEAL

[10] = biological target: T3, Cannabinoid receptor 2 (Rattus norvegicus, UniProt Q9QZN9); test: Agonist activity at rat recombinant CB2 receptor expressed in CHO-K1 cells assessed as inhibition of forskolin-stimulated intracellular cAMP level; assay type: functional, cell-based
T3 sequence (Q9QZN9 whole entry): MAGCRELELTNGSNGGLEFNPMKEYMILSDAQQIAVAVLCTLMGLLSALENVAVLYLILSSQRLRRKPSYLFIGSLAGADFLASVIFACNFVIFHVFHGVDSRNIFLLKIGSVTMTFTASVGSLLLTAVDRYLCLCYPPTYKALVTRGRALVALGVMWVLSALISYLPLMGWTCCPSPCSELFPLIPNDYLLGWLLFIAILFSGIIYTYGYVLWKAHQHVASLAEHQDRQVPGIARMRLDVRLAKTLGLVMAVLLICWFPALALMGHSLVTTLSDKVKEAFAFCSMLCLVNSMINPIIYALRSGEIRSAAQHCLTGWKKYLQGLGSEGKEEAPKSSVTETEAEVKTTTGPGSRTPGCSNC
Outline: as §2, with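 “h. Emission at 665 nm gave concentration-response curves and EC50; Emax is expressed as a percentage of the reference agonist maximum.” for “h.”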

[11] = biological target: Cannabinoid receptor 1 (Rattus norvegicus) (UniProt P20272); test: Agonist activity at rat recombinant CB1 receptor expressed in CHO-K1 cells assessed as inhibition of forskolin-stimulated intracellular cAMP level relative to CP-55940; assay type: functional, cell-based
Cannabinoid receptor 1 (Rattus norvegicus), sequence (P20272 whole entry): as the sequence (P20272 whole entry) above
Outline: as §2, with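 “h. Emission at 665 nm gave concentration-response curves and EC50; Emax is expressed as a percentage of the reference agonist maximum.” for “h.”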

[12] = biological target: T4, Cannabinoid receptor 2 (Rattus norvegicus) (UniProt Q9QZN9); test: Agonist activity at rat recombinant CB2 receptor expressed in CHO-K1 cells assessed as inhibition of forskolin-stimulated intracellular cAMP level relative to CP-55940; assay type: functional, cell-based
T4 sequence (whole entry): T3 sequence (Q9QZN9 whole entry)
Outline: as §2, with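 “h. Emission at 665 nm gave concentration-response curves and EC50; Emax is expressed as a percentage of the reference agonist maximum.” for “h.”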

T1 sequence (P21554 whole entry): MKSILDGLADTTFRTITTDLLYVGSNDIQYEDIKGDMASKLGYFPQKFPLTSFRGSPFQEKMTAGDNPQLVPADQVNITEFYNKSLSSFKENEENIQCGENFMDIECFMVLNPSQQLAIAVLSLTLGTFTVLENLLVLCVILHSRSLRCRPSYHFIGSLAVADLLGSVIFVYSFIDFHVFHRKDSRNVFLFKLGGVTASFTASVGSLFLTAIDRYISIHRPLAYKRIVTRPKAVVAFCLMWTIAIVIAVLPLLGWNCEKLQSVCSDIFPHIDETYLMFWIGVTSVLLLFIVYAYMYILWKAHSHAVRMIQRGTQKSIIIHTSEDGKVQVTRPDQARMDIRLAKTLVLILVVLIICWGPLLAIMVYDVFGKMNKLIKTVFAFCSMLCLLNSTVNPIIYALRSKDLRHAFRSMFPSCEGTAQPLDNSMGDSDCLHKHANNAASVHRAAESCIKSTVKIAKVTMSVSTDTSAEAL

SMILES	EC50 [1] [nM]	EC50 [2] [nM]	Emax [3] [%]	Emax [4] [%]	EC50 [5] [nM]	EC50 [6] [nM]	Emax [7] [%]	Emax [8] [%]	EC50 [9] [nM]	EC50 [10] [nM]	Emax [11] [%]	Emax [12] [%]
CC(C)(C)c1cc(NC(=O)CCc2nc(-c3ccc(F)cc3Cl)no2)no1	1600	0.2	103	120	> 1000	0.7	48	96	170	0.4	110	100
CCCCCCC(C)(C)c1ccc([C@@H]2C[C@H](O)CC[C@H]2CCCO)c(O)c1 [CP-55940]	–	–	–	–	–	–	–	–	–	0.34	–	–
Fc1ccc(-c2noc(CCCNc3nc4ccc(Cl)cc4s3)n2)c(Cl)c1	3300	170	16	100	> 1000	110	25	87	> 1000	290	45	66
CCn1c2ccccc2c2cc(NC(=O)CCc3nc(-c4ccc(F)cc4C)no3)ccc21	1400	0.089	24	120	> 1000	0.47	–	100	280	0.27	81	110
CCn1c2ccccc2c2cc(NC(=O)CCc3nc(-c4ccc(F)cc4C#N)no3)ccc21	709	0.85	39	120	> 1000	0.33	12	110	240	0.13	84	130
CCn1c2ccccc2c2cc(NC(=O)CCc3nc(-c4ccc(F)cc4)no3)ccc21	1200	9.8	55	95	330	4.8	24	95	650	3.2	65	90
CCn1c2ccccc2c2cc(NC(=O)CCc3noc(-c4ccccc4F)n3)ccc21	> 10000	190	–	76	–	–	–	–	–	–	–	–
O=C(CCc1nc(-c2ccc(F)cc2Cl)no1)Nc1ccc(C(F)(F)F)cc1	> 10000	75	–	120	> 1000	38	–	94	> 1000	58	–	90
CCn1c2ccccc2c2cc(NC(=O)CCc3cc(-c4ccccc4F)no3)ccc21	> 10000	270	–	64	–	–	–	–	–	–	–	–
CCn1c2ccccc2c2cc(NC(=O)CCc3nc(C4CCOCC4)no3)ccc21	> 10000	42	–	94	> 1000	2.4	23	98	150	0.38	110	100
CCn1c2ccccc2c2cc(NC(=O)CCc3nc(-c4ccccc4)no3)ccc21	–	150	–	100	–	–	–	–	–	–	–	–
CC(C)(C)c1cc(NCCCc2nc(-c3ccc(F)cc3Cl)no2)no1	670	27	33	110	> 1000	130	–	90	> 1000	190	–	82
CC(C)(C)c1ncc(OCCCc2nc(-c3ccc(F)cc3Cl)no2)cn1	610	4.9	99	110	1500	24	63	91	540	16	86	100
CCn1c2ccccc2c2cc(NC(=O)CCc3nc(-c4ccc(F)cc4Cl)no3)ccc21	1200	1.8	65	98	> 1000	0.6	20	100	330	0.4	79	98
N#Cc1cc(NCCCc2nc(-c3ccc(F)cc3Cl)no2)cnc1OCC(F)(F)F	1300	31	24	110	> 1000	360	–	87	> 1000	130	–	85
CCn1c2ccccc2c2cc(NC(=O)CCc3cc(-c4ccccc4F)[nH]n3)ccc21	> 10000	> 10000	–	–	–	–	–	–	–	–	–	–
CCn1c2ccccc2c2cc(NC(=O)CCc3nc(-c4ccncc4C#N)no3)ccc21	> 10000	3.8	–	110	> 1000	> 2.6	–	100	> 1000	1.3	–	110
CCn1c2ccccc2c2cc(NC(=O)CCn3cc(-c4ccccc4F)nn3)ccc21	> 10000	470	–	15	–	–	–	–	–	–	–	–
CCn1c2ccccc2c2cc(NC(=O)CCc3nc(-c4ccccc4F)co3)ccc21	> 10000	2000	–	46	–	–	–	–	–	–	–	–
CC(C)(C)c1ncc(NC(=O)CCc2nc(-c3ccc(F)cc3Cl)no2)cn1	> 10000	5.4	–	91	> 1000	2.9	–	97	570	1.3	67	99
CCn1c2ccccc2c2cc(NC(=O)CCc3cc(-c4ccccc4F)n(C)n3)ccc21	> 10000	> 10000	–	–	–	–	–	–	–	–	–	–
O=C(CCc1nc(-c2ccc(F)cc2Cl)no1)Nc1ccc(C(F)(F)F)nc1	2800	97	17	120	> 1000	78	–	96	> 1000	73	–	95
CC(C)c1ccc(NC(=O)CCc2nc(-c3ccc(F)cc3Cl)no2)cc1	2000	10	23	130	–	–	–	–	–	–	–	–
CCn1c2ccccc2c2cc(NC(=O)CCn3nnc(-c4ccccc4F)n3)ccc21	> 10000	200	–	93	> 1000	690	–	88	> 1000	97	–	90
CCn1c2ccccc2c2cc(NC(=O)CCc3nc(-c4ccccc4C(C)C)no3)ccc21	> 10000	670	–	88	–	–	–	–	–	–	–	–
O=C(CCc1nc(-c2ccc(F)cc2Cl)no1)Nc1ccc(C(F)(F)F)c(Cl)c1	> 10000	62	–	120	> 1000	25	–	97	> 1000	79	–	100
CCn1c2ccccc2c2cc(NC(=O)CCc3nc(-c4ccccc4Cl)no3)ccc21	> 10000	6	–	100	–	–	–	–	–	–	–	–
CCn1c2ccccc2c2cc(NC(=O)CCc3nc(-c4cccc(Cl)c4)no3)ccc21	> 10000	410	–	87	–	–	–	–	–	–	–	–
